Test results published in ChEMBL document CHEMBL3734689, “Enzyme kinetics and inhibition of histone acetyltransferase KAT8” (Eur J Med Chem, 2015).
Activity calls are given as the source filed them. The rule behind the calls is not given here.

Columns and labels:
[1] = target: T1, Histone acetyltransferase KAT8 (Homo sapiens) (UniProt Q9H7Z6); assay: Inhibition of recombinant N-terminal His6-tagged KAT8 (unknown origin) expressed in Escherichia Coli BL21 DE3 cells assessed as reduction of Co A level using histone H4 substrate at 400 uM after 15 mins by CPM fluorescence assay
T1 sequence (whole entry): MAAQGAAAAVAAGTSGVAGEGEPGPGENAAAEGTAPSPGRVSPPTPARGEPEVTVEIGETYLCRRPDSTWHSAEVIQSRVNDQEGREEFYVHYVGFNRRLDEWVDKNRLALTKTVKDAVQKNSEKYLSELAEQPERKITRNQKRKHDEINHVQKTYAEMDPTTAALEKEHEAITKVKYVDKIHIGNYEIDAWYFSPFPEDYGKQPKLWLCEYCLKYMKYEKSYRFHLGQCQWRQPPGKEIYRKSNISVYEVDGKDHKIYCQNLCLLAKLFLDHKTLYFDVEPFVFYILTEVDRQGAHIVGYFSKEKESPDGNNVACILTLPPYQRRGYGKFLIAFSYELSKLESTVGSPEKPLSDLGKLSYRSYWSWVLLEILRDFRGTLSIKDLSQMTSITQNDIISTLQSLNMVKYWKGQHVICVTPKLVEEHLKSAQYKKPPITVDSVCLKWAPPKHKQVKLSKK

[2] = target: T1, Histone acetyltransferase KAT8 (Homo sapiens); assay: Inhibition of recombinant N-terminal His6-tagged KAT8 (unknown origin) expressed in Escherichia Coli BL21 DE3 cells assessed as reduction of Co A level using histone H4 substrate after 15 mins by CPM fluorescence assay
[3] = target: Histone acetyltransferase p300 (Homo sapiens) (UniProt Q09472); assay: Inhibition of human recombinant Histone acetyltransferase p300 catalytic domain (1284-1672 residues) using [3H]Acetyl-CoA and histone H3 substrate at 50 uM after 1 hr by liquid scintillation counting
Method in brief: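 p300 activity was measured by radiolabel transfer to the histone substrate. Compounds were tested at a single 50 µM concentration, and the value is the percent inhibition.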

[4] = target: Histone acetyltransferase p300 (Homo sapiens) (UniProt Q09472); assay: Inhibition of human recombinant Histone acetyltransferase p300 catalytic domain (1284-1672 residues) using [3H]Acetyl-CoA and histone H3 substrate at 200 uM after 1 hr by liquid scintillation counting

Chain of Histone acetyltransferase p300 (Homo sapiens) (Q09472 whole entry, the tested form may be a part): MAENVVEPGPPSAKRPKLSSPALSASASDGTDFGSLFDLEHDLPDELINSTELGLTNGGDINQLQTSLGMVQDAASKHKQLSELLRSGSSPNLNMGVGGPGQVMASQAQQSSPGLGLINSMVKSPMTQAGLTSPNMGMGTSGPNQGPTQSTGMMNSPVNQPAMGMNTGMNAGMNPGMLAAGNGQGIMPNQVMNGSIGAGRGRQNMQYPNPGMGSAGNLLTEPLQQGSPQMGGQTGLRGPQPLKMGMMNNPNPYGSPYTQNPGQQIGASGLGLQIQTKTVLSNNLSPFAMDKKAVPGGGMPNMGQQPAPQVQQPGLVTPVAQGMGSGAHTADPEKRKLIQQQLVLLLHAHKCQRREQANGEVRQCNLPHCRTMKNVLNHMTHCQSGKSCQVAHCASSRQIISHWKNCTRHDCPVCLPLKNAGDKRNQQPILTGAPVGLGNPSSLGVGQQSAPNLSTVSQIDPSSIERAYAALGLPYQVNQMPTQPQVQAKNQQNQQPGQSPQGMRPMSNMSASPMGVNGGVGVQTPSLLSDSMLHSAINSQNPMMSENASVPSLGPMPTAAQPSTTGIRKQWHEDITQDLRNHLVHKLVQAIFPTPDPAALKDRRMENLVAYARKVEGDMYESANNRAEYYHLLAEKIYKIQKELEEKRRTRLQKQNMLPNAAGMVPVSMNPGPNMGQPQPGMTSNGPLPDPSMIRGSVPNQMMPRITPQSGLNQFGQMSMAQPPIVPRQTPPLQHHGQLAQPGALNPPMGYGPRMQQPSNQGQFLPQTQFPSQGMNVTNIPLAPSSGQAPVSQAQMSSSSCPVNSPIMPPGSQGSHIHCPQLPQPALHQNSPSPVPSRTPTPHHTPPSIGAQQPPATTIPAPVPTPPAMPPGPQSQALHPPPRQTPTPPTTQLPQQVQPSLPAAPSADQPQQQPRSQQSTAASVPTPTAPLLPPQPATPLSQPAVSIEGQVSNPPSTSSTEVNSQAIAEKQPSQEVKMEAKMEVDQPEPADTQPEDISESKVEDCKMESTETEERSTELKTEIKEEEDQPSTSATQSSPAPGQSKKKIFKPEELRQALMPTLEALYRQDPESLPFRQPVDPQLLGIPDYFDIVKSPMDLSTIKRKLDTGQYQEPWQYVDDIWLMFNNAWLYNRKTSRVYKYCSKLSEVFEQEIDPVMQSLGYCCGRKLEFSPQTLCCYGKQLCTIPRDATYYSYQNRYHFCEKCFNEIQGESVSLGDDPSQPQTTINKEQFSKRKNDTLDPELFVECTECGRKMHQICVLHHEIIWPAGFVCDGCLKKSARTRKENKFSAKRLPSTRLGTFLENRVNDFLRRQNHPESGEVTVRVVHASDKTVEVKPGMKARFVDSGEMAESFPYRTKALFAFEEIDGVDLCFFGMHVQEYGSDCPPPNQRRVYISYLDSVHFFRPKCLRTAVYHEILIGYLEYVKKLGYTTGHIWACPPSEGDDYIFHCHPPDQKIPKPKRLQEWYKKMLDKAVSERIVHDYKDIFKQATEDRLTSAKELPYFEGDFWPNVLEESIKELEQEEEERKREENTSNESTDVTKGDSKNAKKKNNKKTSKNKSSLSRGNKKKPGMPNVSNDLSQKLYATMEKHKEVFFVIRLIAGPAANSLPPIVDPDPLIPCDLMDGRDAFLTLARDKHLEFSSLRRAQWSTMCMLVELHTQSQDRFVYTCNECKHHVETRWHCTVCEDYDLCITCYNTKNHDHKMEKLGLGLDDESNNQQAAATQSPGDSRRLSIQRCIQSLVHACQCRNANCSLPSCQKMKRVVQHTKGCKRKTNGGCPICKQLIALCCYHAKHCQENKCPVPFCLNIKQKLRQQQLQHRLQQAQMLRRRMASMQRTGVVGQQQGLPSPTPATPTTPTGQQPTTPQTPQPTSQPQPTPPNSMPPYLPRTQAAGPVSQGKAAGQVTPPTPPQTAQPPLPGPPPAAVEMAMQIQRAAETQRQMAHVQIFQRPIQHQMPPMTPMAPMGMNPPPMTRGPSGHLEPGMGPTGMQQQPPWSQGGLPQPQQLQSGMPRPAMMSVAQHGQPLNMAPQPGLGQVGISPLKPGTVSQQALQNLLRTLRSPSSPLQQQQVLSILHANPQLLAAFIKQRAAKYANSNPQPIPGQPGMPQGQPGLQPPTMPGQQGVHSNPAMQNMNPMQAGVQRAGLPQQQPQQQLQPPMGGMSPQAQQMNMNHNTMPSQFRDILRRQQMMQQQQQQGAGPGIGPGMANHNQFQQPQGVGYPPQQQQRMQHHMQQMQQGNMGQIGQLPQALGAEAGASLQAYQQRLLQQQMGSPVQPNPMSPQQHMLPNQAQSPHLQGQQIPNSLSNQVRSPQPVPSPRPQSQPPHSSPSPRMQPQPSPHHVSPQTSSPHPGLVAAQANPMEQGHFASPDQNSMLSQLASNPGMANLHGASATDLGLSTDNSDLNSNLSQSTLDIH

Structure (SMILES): O=C(O)c1c(O)cccc1CCCCCCCCCCCO
- inhibition [1]: > 50%
- logIC50 [2]: 2.72
- inhibition [3]: inactive
- inhibition [4]: inactive

Structure (SMILES): CC1=NN(c2ccc(C(=O)O)cc2)C(=O)/C1=C/c1ccc(-c2cc(C)c(C)cc2[N+](=O)[O-])o1
- inhibition [1]: inactive
- logIC50 [2]: > 2.8

Structure (SMILES): CCCCCCCCCCCCCCCc1ccc(O)c(C(=O)O)c1
- inhibition [1]: > 50%
- logIC50 [2]: 2.42
- inhibition [3]: 85%

Structure (SMILES): CCCCCCCCCCc1ccc(O)c(C(=O)O)c1
- inhibition [1]: > 50%
- logIC50 [2]: 2.28
- inhibition [3]: 95%

Structure (SMILES): O=C(O)c1c(O)cccc1CCCCCO
- inhibition [1]: inactive
- logIC50 [2]: > 2.8
- inhibition [3]: inactive
- inhibition [4]: inactive

Structure (SMILES): CCCCCCCCCCCCCCCc1cccc(O)c1C(=O)O
- inhibition [3]: 97%

Structure (SMILES): CCCCCc1cccc(O)c1C(=O)O
- inhibition [1]: inactive
- logIC50 [2]: > 2.8
- inhibition [3]: inactive
- inhibition [4]: inactive

Structure (SMILES): CCCCCCCCCCc1cccc(O)c1C(=O)O
- inhibition [1]: > 50%
- logIC50 [2]: 2.09
- inhibition [3]: 88%

Structure (SMILES): CCCCCc1ccc(O)c(C(=O)O)c1
- inhibition [1]: inactive
- logIC50 [2]: > 2.8
- inhibition [3]: inactive
- inhibition [4]: inactive

Structure (SMILES): CCCCCCCSCC(=O)c1ccccc1O
- inhibition [1]: inactive
- logIC50 [2]: > 2.8
- inhibition [3]: inactive
- inhibition [4]: inactive
